Results published in PubChem BioAssay.
Active and inactive are the calls of the source.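 The calls were made as follows, unless noted: active = viability at or below 10% of carrier control in both of two separate runs; inconclusive = viability at or below 10% in only one of the two runs; inactive = the rest.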

Experiments:
[1] = Her2 expression decrease, cell viability multiplex – SKBR3 breast tumor cells, AlphaScreen, ATP viability, primary screen (AID 461;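 active = Her2 level under about 52% in both replicate screens, with viability over 70% of control, limit read from the data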;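 as to Her2 level: lower value means less Her2 protein in the cells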;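 as to viability: percent of carrier control wells set as 100% viability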); details: SKBR3 Her2 protein level, 18-24 h, measured here: SKBR3 viability, ATP luminescence, at 10 µM
[2] = target: Receptor tyrosine-protein kinase erbB-2 (Homo sapiens) (UniProt P04626); assay: as above; details: 18-24 h, at 10 µM, stronger effect = lower value
[3] = reduced viability of SK-BR-3 breast cancer cells – cell-based, 24 h, human, pilot screen (AID 572); details: SK-BR-3 viability, CellTiter-Glo luminescence, at 10 µM, stronger effect = lower value;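 also: compound exposure lasted between 18 and 24 h rather than exactly 24 h; 100% = carrier-treated control wells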
[4] = HUVEC growth inhibition – cell-based, human, primary screen (AID 575;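 active = viability at or below 30% in both replicate assays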;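 also: 100% = median of untreated cell wells with 0.1% DMSO on each plate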); details: HUVEC proliferation, CellTiter-Glo luminescence, 72 h; at 10 µM; stronger effect = lower value
Summary of the method: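 System – primary HUVEC, no more than 12 passages · Medium – Low-serum (2% FBS) EBM, supplemented · Times – 72 h exposure, 37 °C, 5% CO2, 30 min RT equilibration · Measured by – luminescent ATP assay · Read-out – % viability relative to median vehicle-well signal on each plate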

[5] = H69AR cell proliferation blockers – human, duplicate replicates, primary screen (AID 580;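 active = viability at or under a set limit in both replicates, limit being median viability minus 3 SD, cut at about 48% in these data, passing the limit was not always enough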;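 also: 100% = mean luminescence of untreated wells and 0% = no signal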); details: H69AR lung tumor cells viability, ATP luminescence, 72 h; at 10 µM; stronger effect = lower value
[6] = MRP1 drug-resistance reversers in H69AR cells – cell-based, doxorubicin co-treatment, pilot screen (AID 601;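 active = viability loss from added drug above about 55%, and viability with drug at most 40%, in both replicates, limit read from the data, passing the limit was not always enough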); details: CellTiter-Glo, 72 h, at 10 µM; for differential viability (reversal): stronger effect = higher value
[7] = yeast transport mutant growth inhibition pilot in 384-well plates, post-Golgi transport modulator project (AID 636; in the data active = inhibition above about 31%); details: absorbance 615 nm, about 18 h, stronger effect = higher value
[8] = growth suppression of yeast trafficking mutant, preliminary HTS, modulators of trafficking downstream of Golgi apparatus project, 1536-format plate, OD 615 nm (AID 637; in the data active = inhibition above about 30%); details: yeast transport mutant growth, absorbance 615 nm, 18 h; stronger effect = higher value
[9] = H69AR cells + 2 uM doxorubicin, measured here: viability with 2 uM doxorubicin, stronger effect = lower value
[10] = H69AR cells, compound alone cytotoxicity

Sequence of Receptor tyrosine-protein kinase erbB-2 (Homo sapiens) (P04626 whole entry, looked up): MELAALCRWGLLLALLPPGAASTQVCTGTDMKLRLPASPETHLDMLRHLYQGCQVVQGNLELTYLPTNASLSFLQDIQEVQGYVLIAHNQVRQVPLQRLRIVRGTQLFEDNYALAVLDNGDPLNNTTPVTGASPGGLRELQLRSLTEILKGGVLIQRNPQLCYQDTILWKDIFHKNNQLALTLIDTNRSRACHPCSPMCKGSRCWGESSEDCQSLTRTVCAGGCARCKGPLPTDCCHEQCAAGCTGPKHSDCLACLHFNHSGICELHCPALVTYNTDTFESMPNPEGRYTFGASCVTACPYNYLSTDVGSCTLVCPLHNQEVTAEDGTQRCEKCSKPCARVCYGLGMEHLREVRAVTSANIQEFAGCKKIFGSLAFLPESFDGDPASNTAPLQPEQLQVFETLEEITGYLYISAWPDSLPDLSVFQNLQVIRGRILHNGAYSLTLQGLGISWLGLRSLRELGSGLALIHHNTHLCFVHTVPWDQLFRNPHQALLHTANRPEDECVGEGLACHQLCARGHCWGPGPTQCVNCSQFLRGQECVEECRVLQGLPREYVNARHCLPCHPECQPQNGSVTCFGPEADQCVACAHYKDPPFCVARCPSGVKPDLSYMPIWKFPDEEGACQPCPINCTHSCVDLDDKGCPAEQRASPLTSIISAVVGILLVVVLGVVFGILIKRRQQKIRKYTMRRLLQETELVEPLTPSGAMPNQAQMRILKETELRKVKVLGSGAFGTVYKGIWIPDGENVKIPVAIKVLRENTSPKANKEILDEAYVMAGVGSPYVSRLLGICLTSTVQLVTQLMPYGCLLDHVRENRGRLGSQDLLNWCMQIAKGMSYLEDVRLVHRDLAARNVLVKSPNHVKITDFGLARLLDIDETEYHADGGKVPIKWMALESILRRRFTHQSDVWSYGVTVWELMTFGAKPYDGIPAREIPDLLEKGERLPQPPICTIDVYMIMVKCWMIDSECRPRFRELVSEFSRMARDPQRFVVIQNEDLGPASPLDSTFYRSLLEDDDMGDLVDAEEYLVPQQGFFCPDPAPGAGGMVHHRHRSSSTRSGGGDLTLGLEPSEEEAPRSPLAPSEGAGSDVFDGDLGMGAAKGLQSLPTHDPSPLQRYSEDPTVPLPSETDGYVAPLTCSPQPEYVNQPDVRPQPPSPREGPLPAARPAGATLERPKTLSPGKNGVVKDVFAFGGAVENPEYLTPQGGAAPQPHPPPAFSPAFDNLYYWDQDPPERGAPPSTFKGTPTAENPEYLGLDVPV

| Compound | viability [1] | Her2 level [2] | viability [3] | viability [4] | viability [5] | differential viability (reversal) ([6]; H69AR cells + 2 uM doxorubicin) | viability [6, 9] | viability [6, 10] | inhibition [7] | inhibition [8] |
| --- | --- | --- | --- | --- | --- | --- | --- | --- | --- | --- |
| CCC(=O)N1C(=O)CCN(C(C)=O)c2ccccc21 | 86.5% | 106% (inactive) | 86.5% (inactive) | 100% (inactive) | 103% (inactive) | -1.28% (inactive) | 104% | 103% | -4.67% (inactive) | 0.32% (inactive) |
| CCCCc1noc2c1/C(=N\O)CC(c1ccccc1)C2 (stereo not given) | 86% | 82.5% (inactive) | 86% (inactive) | 108% (inactive) | 90.5% (inactive) | -0.815% (inactive) | 91.3% | 90.5% | 3.11% (inactive) | -3.77% (inactive) |
| O=C(CCn1c(=S)[nH]c2cc3c(cc2c1=O)OCO3)N1CCN(C2CCCCC2)CC1 | 90.5% | 82.5% (inactive) | 90.5% (inactive) | 93.8% (inactive) | 90% (inactive) | -2.85% (inactive) | 92.8% | 90% | -5.54% (inactive) | -0.66% (inactive) |
| Cc1onc(-c2ccccc2)c1C(=O)Nc1ccnn1C1CCCCC1 | 99.5% | 97.5% (inactive) | 99.5% (inactive) | 91.3% (inactive) | 90.6% (inactive) | -4.68% (inactive) | 95.3% | 90.6% | -5.6% (inactive) | -2.95% (inactive) |
| O=C1CCc2cc(S(=O)(=O)N3CCC(C(=O)NCc4ccccn4)CC3)ccc2N1 | 81% | 89% (inactive) | 81% (inactive) | 98% (inactive) | 96.7% (inactive) | 1.42% (inactive) | 95.3% | 96.7% | -0.4% (inactive) | 14.4% (inactive) |
| CCCCNC(=O)c1c(C)cc(=O)oc1C | 102% | 90.5% (inactive) | 102% (inactive) | 98.6% (inactive) | 107% (inactive) | 14.8% (inactive) | 92% | 107% | -4.53% (inactive) | -1.45% (inactive) |
| O=C(CSc1n[nH]c(-c2cccs2)n1)N1CCN(S(=O)(=O)c2ccccc2)CC1 | 80.5% | 78.5% (inactive) | 80.5% (inactive) | 97.4% (inactive) | 102% (inactive) | -3.67% (inactive) | 106% | 102% | 0.91% (inactive) | 9.84% (inactive) |
| FC(F)Oc1ccc(-c2csc(Cc3nnc4n3CCCCC4)n2)cc1 | 78% | 102% (inactive) | 78% (inactive) | 110% (inactive) | 97.2% (inactive) | 5.74% (inactive) | 91.5% | 97.2% | -7.26% (inactive) | -9.05% (inactive) |
| CCN(CC)c1ccc(NC(=O)c2[nH]c(C)c(C(C)=O)c2C)c(C)c1 | 92.5% | 91% (inactive) | 92.5% (inactive) | 93.1% (inactive) | 74.8% (inactive) | -1.04% (inactive) | 75.9% | 74.8% | -0.39% (inactive) | -8.06% (inactive) |
| Cc1cccc(NC(=O)CC(C)(C)C)c1 | 110% | 90.5% (inactive) | 110% (inactive) | 92.4% (inactive) | 97.9% (inactive) | 2.31% (inactive) | 95.6% | 97.9% | -6.53% (inactive) | -5.08% (inactive) |
| CCOC(=O)C1(C)NC(c2ccc(OC)c(OC)c2)C2C(=O)N(CC)C(=O)C21 (stereo not given) | 96.5% | 106% (inactive) | 96.5% (inactive) | 89.2% (inactive) | 101% (inactive) | 7.14% (inactive) | 93.8% | 101% | -0.41% (inactive) | -1.27% (inactive) |
| CC1Cc2nc(SCC(=O)Nc3ccccc3F)n(C)c(=O)c2S1 (stereo not given) | 104% | 89.5% (inactive) | 104% (inactive) | 92.4% (inactive) | 93.5% (inactive) | -0.345% (inactive) | 93.8% | 93.5% | -7.95% (inactive) | 4.29% (inactive) |
| CSCCC(C(=O)Nc1ccc2c(c1)OCO2)N1C(=O)c2ccccc2C1=O (stereo not given) | 91% | 79% (inactive) | 91% (inactive) | 88.1% (inactive) | 96.4% (inactive) | 4.44% (inactive) | 92% | 96.4% | -1.3% (inactive) | -1.43% (inactive) |
| O=C(CN1C(=O)CC(c2ccco2)Sc2ccccc21)Nc1ccccc1F (stereo not given) | 82.5% | 82% (inactive) | 82.5% (inactive) | 72.2% (inactive) | 84.3% (inactive) | 3.75% (inactive) | 80.6% | 84.3% | 0% (inactive) | -0.83% (inactive) |
| Cc1nnc(C)n1/N=C/c1cccc(Oc2ccccc2)c1 | 100% | 78.5% (inactive) | 100% (inactive) | 98% (inactive) | 87.4% (inactive) | 4.77% (inactive) | 82.6% | 87.4% | -1.97% (inactive) | 0.16% (inactive) |
| Cc1nnc(SCc2cn3ccsc3n2)n(N)c1=O | 95.5% | 81.5% (inactive) | 95.5% (inactive) | 95% (inactive) | 86.5% (inactive) | -4.16% (inactive) | 90.7% | 86.5% | 0.26% (inactive) | 21.3% (inactive) |

| Compound | viability [1] | Her2 level [2] | viability [3] | viability [4] | viability [5] | differential viability (reversal) ([6]; H69AR cells + 2 uM doxorubicin) | viability [6, 9] | viability [6, 10] | inhibition [7] | inhibition [8] |
| --- | --- | --- | --- | --- | --- | --- | --- | --- | --- | --- |
| COc1ccc(Cl)cc1S(=O)(=O)n1cnc2ccccc21 | 99% | 106% (inactive) | 99% (inactive) | 59.1% (inactive) | 33.7% (active) | -49.8% (inactive) | 83.5% | 33.7% | -4.59% (inactive) | -2.3% (inactive) |
| CC(C)c1ccc(S(=O)(=O)N2CCN(CCC(=O)Nc3ccc(N(C)C)cc3)CC2)cc1 | 100% | 93% (inactive) | 100% (inactive) | 66.8% (inactive) | 60.6% (inactive) | 40.2% (inactive) | 20.4% | 60.6% | -3.29% (inactive) | -4.67% (inactive) |
| CCC(C)NC(=O)CC1Oc2ccc(C)cc2NC1=O (stereo not given) | 105% | 99% (inactive) | 105% (inactive) | 90.3% (inactive) | 91.7% (inactive) | -2.57% (inactive) | 94.2% | 91.7% | 0.13% (inactive) | -3.28% (inactive) |
| O=C(CSc1nnc(-c2cccs2)o1)N1CCOCC1 | 107% | 92.5% (inactive) | 107% (inactive) | 99.4% (inactive) | 96.6% (inactive) | -4.63% (inactive) | 101% | 96.6% | -3.6% (inactive) | -1.45% (inactive) |
| CCn1c(=S)sc2nc(C)sc21 | 94% | 100% (inactive) | 94% (inactive) | 96.6% (inactive) | 93.7% (inactive) | 3.59% (inactive) | 90.1% | 93.7% | -4.27% (inactive) | 1.94% (inactive) |
| Brc1ccc(-c2csc(/N=C/N3CCOCC3)n2)cc1 | 113% | 100% (inactive) | 113% (inactive) | 85% (inactive) | 97.6% (inactive) | 5.1% (inactive) | 92.5% | 97.6% | -4.4% (inactive) | -7.1% (inactive) |
| Cn1c2ccccc2c2c(C(=O)NCCCN3CCCC3=O)cn(C3CCCCC3)c(=O)c21 | 86% | 88.5% (inactive) | 86% (inactive) | 95.9% (inactive) | 83.7% (inactive) | 3.06% (inactive) | 80.7% | 83.7% | -4.53% (inactive) | -0.49% (inactive) |
| COc1ccc2c(c1)n([O-])c1c([n+]2=O)CCC1 | 110% | 91.5% (inactive) | 110% (inactive) | 109% (inactive) | 100% (inactive) | -6% (inactive) | 106% | 100% | -1.18% (inactive) | -4.55% (inactive) |
| O=C(NCCC1=CCCCC1)c1cc2c(s1)CS(=O)(=O)C2 | 114% | 93.5% (inactive) | 114% (inactive) | 85.7% (inactive) | 88.5% (inactive) | 4.64% (inactive) | 83.8% | 88.5% | -3.77% (inactive) | -3.28% (inactive) |
| CCCC(O)(CCN(C)C)c1ccc(OC)cc1 (stereo not given) | 89% | 79.5% (inactive) | 89% (inactive) | 98.5% (inactive) | 88.3% (inactive) | 4.26% (inactive) | 84% | 88.3% | -0.26% (inactive) | 0.48% (inactive) |
| O=C(O)COc1ccc2occ(C(=O)c3ccccc3)c2c1 | 102% | 95.5% (inactive) | 102% (inactive) | 100% (inactive) | 93.9% (inactive) | 1.01% (inactive) | 92.9% | 93.9% | -3.55% (inactive) | 7.21% (inactive) |
| COc1ccc(CCNC(=O)c2ccncc2)cc1OC | 107% | 110% (inactive) | 107% (inactive) | 96.3% (inactive) | 97.5% (inactive) | 12.2% (inactive) | 85.3% | 97.5% | -6.27% (inactive) | -3.71% (inactive) |
| Cc1cc(SCC(N)=O)nc(SCC(=O)c2ccccc2)n1 | 92.5% | 89% (inactive) | 92.5% (inactive) | 106% (inactive) | 99.8% (inactive) | 10.1% (inactive) | 89.7% | 99.8% | -0.53% (inactive) | -5.08% (inactive) |
| CCc1nnc(NC(=O)C2CCCN2S(=O)(=O)c2ccc(C)cc2)s1 (stereo not given) | 91.5% | 89.5% (inactive) | 91.5% (inactive) | 117% (inactive) | 117% (inactive) | 5.4% (inactive) | 112% | 117% | -6.35% (inactive) | 6.07% (inactive) |
| N=c1c(C(=O)NCc2ccc(F)cc2)cc2c(=O)n3ccccc3nc2n1CCCN1CCOCC1 | 95% | 74.5% (inactive) | 95% (inactive) | 82.8% (inactive) | 76.6% (inactive) | -8.96% (inactive) | 85.6% | 76.6% | 0.78% (inactive) | 10.8% (inactive) |
